# Data reported in ChEMBL document CHEMBL1150397, “Towards the first inhibitors of trihydroxynaphthalene reductase from Curvularia lunata: synthesis of artificial substrate, homology modelling and initial screening” (Bioorg Med Chem, 2008).
# Active and inactive are the calls of the source. No cut-off for these calls is given here.
# Target: not listed separately
# Experiment: (§1) Inhibition of recombinant Curvularia lunata trihydroxynaphthalene reductase
# Details: not given
# Method in brief: (§2)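 GST-fusion 3HNR from C. lunata expressed in E. coli BL21-AI, bound on glutathione-Sepharose, thrombin-cleaved, purity checked by SDS-PAGE. Initial rates of DDBO oxidation with NADP+ reduction followed at 340 nm (NADPH absorbance), 25 °C. Conditions: 0.2 µM enzyme, 100 µM DDBO, 500 µM coenzyme, 100 mM phosphate pH 7.0, 1% final DMF. Compounds screened at 100 µM; IC50 determined over 5–200 µM where screening inhibition exceeded 35%.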
row,Structure (SMILES),IC50
1,CCOC(=O)c1cc(=O)c2cc(C)ccc2o1,120 µM
2,O=C1CC(=O)c2ccccc21,66 µM
3,O=C(O)Cc1ccccc1Nc1c(Cl)cccc1Cl [DICLOFENAC SODIUM],108 µM
4,CCOC(=O)c1cc(=O)c2cc(C)cc([N+](=O)[O-])c2o1,167 µM
5,COc1ccc2cc(CCC(C)=O)ccc2c1 [NABUMETONE],111 µM
6,CCc1cccc2c3c([nH]c12)C(CC)(CC(=O)O)OCC3 (configuration not stated) [ETODOLAC],17 µM

# System: Curvularia lunata
# Experiment: as §1
# Details: not given
# Method in brief: as §2
row,Structure (SMILES),Activity
1,CCOc1ccc(NC(C)=O)cc1,inactive
2,CC(C(=O)O)c1cccc(C(=O)c2ccccc2)c1 (configuration not stated),inactive
3,CC(C)Cc1ccc(C(C)C(=O)O)cc1 (configuration not stated),inactive
4,CC(=O)Nc1ccc(O)cc1,inactive

# Same assay, conditions: concentration not given here
row,Structure (SMILES),inhibition
1,Cc1ccc(-c2cc(C(F)(F)F)nn2-c2ccc(S(N)(=O)=O)cc2)cc1,17%
2,COc1ccc2cc([C@H](C)C(=O)O)ccc2c1,9%
